The values below come from ChEMBL document CHEMBL5120861, “Short peptide pharmacophores developed from protein phosphatase-1 disrupting peptides (PDPs)” (Bioorg Med Chem, 2022).

Activity calls are given as the source filed them. No cut-off for these calls is given here. Where a SMILES comes first, the peptide text is derived from it. [ ]: non-standard residue; d: D form. NMeR = CN[C@@H](CCCNC(=N)N)C(=O)O; hArg = N=C(N)NCCCC[C@H](N)C(=O)O; β3hR = N=C(N)NCCC[C@H](N)CC(=O)O; Gly(cPr) = N[C@H](C(=O)O)C1CC1; Orn = NCCC[C@H](N)C(=O)O

Assay [1] in a line: Disruption of PP1 holoenzyme (unknown origin) interaction with protein inhibitor 2 assessed as increase in PP1 phosphatase activity by measuring increase in fluorescence using DiFMUP as substrate enzyme preincubated with I2 for ten mins followed by compound treatment for 20 mins followed by substrate addition by fluorescence based analysis. The arrangement: species or system Homo sapiens.

Another assay has as its system HeLa. Put plainly: Induction of calcium release in human HeLa cells and measured for 30 mins by fluorescent Ca2+-indicator dye Fluo-4 based fluorescence microscopy. The format is functional, cell-based. Summed up:
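HeLa Kyoto cells in low-glucose DMEM, 10% FBS, seeded day before to ~80% confluency; loaded with 0.5 μM Fluo-4 in HEPES imaging buffer pH 7.4 (1.2 mM CaCl2) 30 min rt, washed; confocal imaging ex 488/em 516 nm, 2 min baseline, compound added, recorded 30 min; responder cells counted. Calcium-free variant: CaCl2 omitted, 250 μM EGTA.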

The species entered for assay [2] is Homo sapiens. As to the kind of experiment: Disruption of PP1 holoenzyme (unknown origin) interaction with protein inhibitor 2 assessed as increase in PP1 phosphatase activity by measuring increase in fluorescence using DiFMUP as substrate at 500 uM enzyme preincubated with I2 for ten mins followed by compound treatment for 20 mins followed by substrate addition by fluorescence based analysis.

Assay [3] is filed under the species Homo sapiens. As to the kind of experiment: Binding affinity to PP1 (unknown origin) assessed as change in entropy at compound to protein molar ratio of 1:1 by isothermal titration calorimetry assay. Summed up:
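PP1 dialyzed into 20 mM TrisCl pH 7.4, 200 mM NaCl, 1 mM TCEP, precipitate removed, 19.16 μM (0.72 mg/ml) in the cell. Compound 500 μM in last dialysis buffer, injected 1.8 μl every 2 min at 25°C. Data corrected for dilution heat and fitted for stoichiometry, Kd, ΔH, ΔS.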

Assay [4] is described as follows: Binding affinity to PP1 (unknown origin) assessed as dissociation constant at compound to protein molar ratio of 1:1 by isothermal titration calorimetry assay. The arrangement: species or system Homo sapiens. The method in brief:
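PP1 dialysed into 20 mM TrisCl pH 7.4, 200 mM NaCl, 1 mM TCEP; precipitate removed, protein concentrated to 19.16 μM (0.72 mg/ml) in cell. Peptide dissolved in final dialysis buffer (also the reference), 500 μM in syringe, 1.8 μl injections every 2 min at 25°C. Data corrected for dilution heat and fitted for Kd and stoichiometry.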

The nature of assay [5]: Binding affinity to PP1 (unknown origin) assessed as binding to RVxF binding site of PP1 by competing with PDP incubated for 60 mins in presence of biotin-PDP2 by ALPHA assay. Also noted: species or system Homo sapiens. The method in brief: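 His-tagged PP1 200 nM with biotin-PDP2 67 nM in 50 mM TrisCl pH 7.5, 150 mM NaCl, 0.05% Tween 20, 1 mM MnCl2, 0.1% BSA; serial dilutions starting from 10 mM, 60 min rt; then streptavidin-donor and anti-His-acceptor beads at 5 μg/ml final, 90 min rt in dark; excitation 680 nm, emission 570 nm. Non-specific control used 22 nM GST(His-Biotin) instead.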

In the case of `CC(C)[C@H](NC(=O)[C@H](CCCNC(=N)N)NC(=O)C[C@@H](N)CCCNC(=N)N)C(=O)N[C@@H](Cc1cnc[nH]1)C(=O)N[C@@H](Cc1ccccc1)C(N)=O` (H-[β3hR]RVHF-NH2), the EC50 in assay [1] turned out to be 3200 nM. Also, the result with HeLa was Active.

On to `CC[C@H](C)[C@H](NC(=O)[C@@H](N)CCCNC(=N)N)C(=O)N[C@H](C(=O)N[C@@H](Cc1ccccc1)C(=O)O)[C@@H](C)O` (H-RITF-OH), for which the result in the assay listed under Homo sapiens [2] was Active.

Regarding `CC(C)[C@H](NC(=O)[C@@H](NC(=O)[C@@H](N)CCCNC(=N)N)C(C)C)C(=O)N[C@@H](Cc1ccccc1)C(=O)O` (H-RVVF-OH), the outcome in the assay listed under Homo sapiens [2] was Active.

On to `CC(C)[C@H](NC(=O)[C@H](CCCCNC(=N)N)NC(=O)[C@@H](N)CCCCN)C(=O)N[C@@H](Cc1cnc[nH]1)C(=O)N[C@@H](Cc1ccccc1)C(N)=O` (H-K[hArg]VHF-NH2), for which, in assay [1], the EC50 worked out at 1700 nM. Further, the Activity result in the assay on HeLa (DDE = dose-dependent effect) is “Dde”.

With `CC(C)[C@H](NC(=O)[C@@H](N)CCCNC(=N)N)C(=O)N[C@@H](Cc1ccc(O)cc1)C(=O)N[C@@H](Cc1ccccc1)C(=O)O` (H-RVYF-OH), the result in the assay filed under Homo sapiens [2] was Active.

`CC(C)[C@H](NC(=O)[C@H](CCCNC(=N)N)N(C)C(=O)[C@@H](N)CCCCN)C(=O)N[C@@H](Cc1cnc[nH]1)C(=O)N[C@@H](Cc1ccccc1)C(N)=O` (H-K[NMeR]VHF-NH2): in assay [1], the EC50 came out at 4700 nM. Further, the outcome with HeLa was Active.

Take `CC(C)[C@H](NC(=O)[C@H](CCCNC(=N)N)NC(=O)[C@@H](N)CCCN)C(=O)N[C@@H](Cc1c[nH]cn1)C(=O)N[C@@H](Cc1ccccc1)C(N)=O` (H-[Orn]RVHF-NH2): the EC50 in assay [1] came to 4100 nM. Also, the result in the assay on HeLa was Active.

`N=C(N)NCCC[C@H](NC(=O)[C@@H](N)CCCCN)C(=O)N[C@H](C(=O)N[C@@H](Cc1c[nH]cn1)C(=O)N[C@@H](Cc1ccccc1)C(N)=O)C1CC1` (H-KR[Gly(cPr)]HF-NH2): the EC50 in assay [1] is 2100 nM. For the same molecule, the outcome in the assay with HeLa was Active.

With `CC(C)[C@H](NC(=O)[C@H](CCCNC(=N)N)NC(=O)[C@@H](N)CCCCN)C(=O)N[C@@H](Cc1cnc[nH]1)C(=O)N[C@@H](Cc1ccccc1)C(N)=O`, in assay [1], the EC50 is 600 nM. Besides, the deltaS in the assay listed under Homo sapiens [3] amounted to 3.94 cal/mol/deg. In addition, the Kd in assay [4] was determined as 2100 nM. Besides, in assay [5], the IC50 stood at 124000 nM.
